Assay type in all cases: functional
The species named for experiment [1] is Rattus norvegicus. In words: Ability to inhibit the uptake of norepinephrine [3H]-NE in to rat brain synaptosomes. A digest of the protocol:
(§1)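 Crude S1 synaptosomes from male Sprague–Dawley rat frontal/temporal cortex and striatum (sucrose–Tris–glucose, pH 7.4; 1000g, 15 min, 4 °C). Five drug levels, triplicate, with [3H]DA 25 nM or [3H]l-NE 50 nM final, in pargyline-containing Tris saline buffer. Preincubation 5 min, then 5 min uptake at 37 °C. Filtered, counted by scintillation, 0 °C uptake subtracted. IC50 read from sigmoidal fit.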

The species named for experiment [2] is Rattus norvegicus. In words: Ability to inhibit the uptake of dopamine [3H]DA in to rat brain synaptosomes. Summed up: as §1
A short description of experiment [3]: Eudisimic ratio for DA uptake is the ratio of the IC50 values l-isomer and d-isomer. A digest of the protocol: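 Eudismic ratio: IC50 of the l-isomer divided by IC50 of the d-isomer for each enantiomeric pair. IC50s came from rat synaptosomal [3H]DA or [3H]l-NE uptake, with five drug concentrations in triplicate and 5 min at 37 °C.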

Each structure is given as a SMILES string. pIC50: −log10 of the molar value.

One may read the pIC50 as the negative decadic logarithm of the IC50, by convention in mol/L. For the molecule `COC(=O)[C@@H](c1ccccc1)[C@@H]1CCCCN1`, the negative logarithm of the IC50 (pIC50) in experiment [1] is 6.06; in experiment [2] it was 5.83.
The corresponding values for `COC(=O)C(c1ccccc1)C1CCCCN1` (racemic) [METHYLPHENIDATE] are 6.77 and 6.36.
For the molecule `COC(=O)[C@@H](c1ccc(Br)cc1)[C@@H]1CCCCN1`, the values for the pIC50 in experiment [1] and in experiment [2] were 6.61 and 6.39, respectively.
The corresponding values for `COC(=O)[C@H](c1ccccc1)[C@H]1CCCCN1` [DEXMETHYLPHENIDATE] are 6.89 and 6.77.
The corresponding values for `COC(=O)[C@H](c1ccc(Br)cc1)[C@H]1CCCCN1` are 8.03 and 7.65.
As for `COC(=O)[C@H](c1ccc(OC)cc1)[C@H]1CCCCN1`, the results for the negative logarithm of the IC50 (pIC50) in experiment [1] and in experiment [2] were 7.14 and 6.69, respectively. Further, the Eudismic ratio in experiment [3] came to 17.5.
In the case of `COC(=O)[C@@H](c1ccc(OC)cc1)[C@@H]1CCCCN1`, the values for the negative logarithm of the IC50 (pIC50) in experiment [1] and in experiment [2] were 5.88 and 5.45, respectively.

(Values after ChEMBL document CHEMBL1131474, “Asymmetric synthesis and pharmacology of methylphenidate and its para-substituted derivatives” (J Med Chem, 1998).)
